Our source for the Activity and IC50 values is ChEMBL document CHEMBL4229344 (Eur J Med Chem, 2018).

Structures are written as SMILES.

In assay [1] the test system is Hepatocyte growth factor receptor (Homo sapiens), P08581 [M1250T]. As to the kind of experiment: Binding affinity to human partial length MET M1250T mutant (D1010 to S1367 residues) expressed in bacterial expression system assessed as residual binding level at 1 uM by Kinomescan method relative to control. The gist of the method:
(§1)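 Kinome-wide single-concentration binding screen (KINOMEscan) at 1 μM against a panel of 468 purified kinases and mutants. Read-out is relative binding of each kinase compared with control. Selectivity across the panel was summarised as an S(10) score.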

Assay [2] deals with Myosin light chain kinase (Homo sapiens) (UniProt Q32MK0). As to the kind of experiment: Binding affinity to wild-type human partial length MLCK (D488 to K800 residues) expressed in bacterial expression system assessed as residual binding level at 1 uM by Kinomescan method relative to control. The essentials: (§2)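 Kinome-wide competition binding screen against a panel of 468 purified kinases/mutants, with the test compound at a single concentration of 1 μM. Read-out is the relative binding activity of each kinase in the presence of compound.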

In assay [3] the target is Casein kinase I isoform alpha-like (Homo sapiens) (UniProt Q8N752). Description: Binding affinity to wild-type human full length CSNK1A1L (M1 to N337 residues) expressed in bacterial expression system assessed as residual binding level at 1 uM by Kinomescan method relative to control. The gist of the method: (§3)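 Single-concentration (1 μM) competition-binding screen run by KINOMEscan against a panel of 468 purified kinases and mutants. The read-out is the relative binding activity of the test compound to each kinase.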

The target of assay [4] is Casein kinase II subunit alpha' (Homo sapiens) (UniProt P19784). Description: Binding affinity to wild-type human full length CSNK2A2 (M1 to R350 residues) expressed in mammalian expression system assessed as residual binding level at 1 uM by Kinomescan method relative to control. The gist of the method:
as §3

The target of assay [5] is 1-phosphatidylinositol 3-phosphate 5-kinase (Homo sapiens) (UniProt Q9Y2I7). Description: Binding affinity to wild-type human partial length PIKFYVE (F1512 to C2098 residues) expressed in mammalian expression system assessed as residual binding level at 1 uM by Kinomescan method relative to control. The essentials: (§4)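 KINOMEscan competition binding against a panel of 468 purified kinases/mutants, compound tested at 1 μM; readout is relative binding activity versus control.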

For assay [6], the target named is Ribosomal protein S6 kinase beta-1 (Homo sapiens) (UniProt P23443). Description: Binding affinity to wild-type human partial length S6K1 (M1 to S421 residues) expressed in mammalian expression system assessed as residual binding level at 1 uM by Kinomescan method relative to control.
The target in assay [7] is Ribosomal protein S6 kinase alpha-3 (Homo sapiens) (UniProt P51812). Description: Binding affinity to wild-type human partial length N-terminal RSK2 kinase domain 1 (M1 to D394 residues) expressed in mammalian expression system assessed as residual binding level at 1 uM by Kinomescan method relative to control.
Assay [8] deals with Serine/threonine-protein kinase TBK1 (Homo sapiens) (UniProt Q9UHD2). As to the kind of experiment: Binding affinity to wild-type human full length TBK1 (M1 to L729 residues) expressed in mammalian expression system assessed as residual binding level at 1 uM by Kinomescan method relative to control. The gist of the method: (§5)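 Single-concentration KINOMEscan (DiscoverX) binding screen at 1 μM against a panel of 468 purified kinases and mutants. The read-out is binding relative to control.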

Assay [9] addresses T1, Epithelial discoidin domain-containing receptor 1 (Homo sapiens, UniProt Q08345). Description: Inhibition of DDR1 (unknown origin) using poly(4:1 Glu,Tyr) peptide as substrate preincubated for 1 hr followed by addition of ATP and measured after 30 mins by ADP-Glo bioluminescence assay. (ADP-Glo turns the ADP formed in a reaction into a luminescent signal.)
Assay [10] has as its system Tyrosine-protein kinase ABL1 (Homo sapiens), P00519 [T315I]. Description: Binding affinity to human non-phosphorylated ABL1 T315I mutant (S229 to K512 residues) expressed in mammalian expression system assessed as residual binding level at 1 uM by Kinomescan method relative to control. The essentials:
as §1

In assay [11] the target is T1, Epithelial discoidin domain-containing receptor 1. Description: Binding affinity to wild-type human partial length DDR1 (R565 to V876 residues) expressed in bacterial expression system assessed as residual binding level at 1 uM by Kinomescan method relative to control. The gist of the method:
as §2

In assay [12] the target is Aurora kinase C (Homo sapiens) (UniProt Q9UQB9). As to the kind of experiment: Binding affinity to wild-type human full length AURKC (M1 to S275 residues) expressed in bacterial expression system assessed as residual binding level at 1 uM by Kinomescan method relative to control. The gist of the method:
as §3

Assay [13] concerns Tyrosine-protein kinase ABL1 (Homo sapiens), P00519 [H396P]. Description: Binding affinity to human phosphorylated ABL1 H396P mutant (S229 to K512 residues) expressed in mammalian expression system assessed as residual binding level at 1 uM by Kinomescan method relative to control. The gist of the method:
as §3

For assay [14], the target named is Mitogen-activated protein kinase 8 (Homo sapiens) (UniProt P45983). Description: Binding affinity to wild-type human full length JNK1 (M1 to Q384 residues) expressed in mammalian expression system assessed as residual binding level at 1 uM by Kinomescan method relative to control. The essentials: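 KINOMEscan competition binding against 468 purified kinases/mutants, test compound at 1 µM; residual binding relative to control.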

The target of assay [15] is Ribosomal protein S6 kinase alpha-4 (Homo sapiens) (UniProt O75676). Description: Binding affinity to wild-type human partial length N-terminal RPS6KA4 kinase domain 1 expressed in bacterial expression system assessed as residual binding level at 1 uM by Kinomescan method relative to control.
For assay [16], the target named is Protein-tyrosine kinase 6 (Homo sapiens) (UniProt Q13882). Description: Binding affinity to wild-type human partial length BRK (L166 to T451 residues) expressed in bacterial expression system assessed as residual binding level at 1 uM by Kinomescan method relative to control. The gist of the method: as §5
For assay [17], the target named is Dual specificity protein kinase CLK2 (Homo sapiens) (UniProt P49760). As to the kind of experiment: Binding affinity to wild-type human partial length CLK2 (D144 to R498 residues) expressed in bacterial expression system assessed as residual binding level at 1 uM by Kinomescan method relative to control. The essentials: as §2
Assay [18] relates to Phosphatidylinositol 4,5-bisphosphate 3-kinase catalytic subunit alpha isoform (Homo sapiens), P42336 [E545K]. As to the kind of experiment: Binding affinity to human partial length PIK3CA E545K mutant (R108 to N1068 residues) expressed in mammalian expression system assessed as residual binding level at 1 uM by Kinomescan method relative to control. The gist of the method:
as §1

In assay [19] the target is Tyrosine-protein kinase ZAP-70 (Homo sapiens) (UniProt P43403). Description: Binding affinity to wild-type human partial length ZAP70 (D20 to G299 residues) expressed in mammalian expression system assessed as residual binding level at 1 uM by Kinomescan method relative to control.
Assay [20] has as its target Serine/threonine-protein kinase Nek9 (Homo sapiens) (UniProt Q8TD19). As to the kind of experiment: Binding affinity to wild-type human partial length NEK9 (P32 to R328 residues) expressed in bacterial expression system assessed as residual binding level at 1 uM by Kinomescan method relative to control. The gist of the method: as §4
Assay [21] deals with Receptor-type tyrosine-protein kinase FLT3 (Homo sapiens), P36888 [D835H]. Description: Binding affinity to human partial length FLT3 D835H mutant (V592 to Y969 residues) expressed in bacterial expression system assessed as residual binding level at 1 uM by Kinomescan method relative to control. The gist of the method: as §1

`Cc1ccc(NC(=O)c2ccc(CN(CCN(C)C)C(=O)c3cccnc3)cc2)cc1Nc1nccc(-c2cccnc2)n1`: the Activity in assay [1] amounted to 86%; in assay [2] it was 80%; in assay [3], 93%; in assay [4], 88%; in [5] it was 91%; in assay [6], 100%. Moreover, the Activity was found to be 100% in assay [7]; 86% in assay [8]; 100% in assay [10]; 3.9% in assay [11]; 97% in [12]; 97% in [13]. For the same compound, the Activity in assay [14] was 36%; in assay [15], 82%; in [16] it was 81%; in [17], 73%; in [18], 87%; in assay [19] it was 100%. Further, the Activity in assay [20] was found to be 92%; in assay [21], 100%. Half-maximal inhibition in assay [9] (IC50) was put at 2460 nM.
